Here are results for 27 compounds from ChEMBL document CHEMBL1828531, “Pyrazol-3-propanoic acid derivatives as novel inhibitors of leukotriene biosynthesis in human neutrophils” (Eur J Med Chem, 2011).

Test [1] concerns the target T1, Polyunsaturated fatty acid 5-lipoxygenase (Homo sapiens) (UniProt P09917).
T1 sequence (whole entry): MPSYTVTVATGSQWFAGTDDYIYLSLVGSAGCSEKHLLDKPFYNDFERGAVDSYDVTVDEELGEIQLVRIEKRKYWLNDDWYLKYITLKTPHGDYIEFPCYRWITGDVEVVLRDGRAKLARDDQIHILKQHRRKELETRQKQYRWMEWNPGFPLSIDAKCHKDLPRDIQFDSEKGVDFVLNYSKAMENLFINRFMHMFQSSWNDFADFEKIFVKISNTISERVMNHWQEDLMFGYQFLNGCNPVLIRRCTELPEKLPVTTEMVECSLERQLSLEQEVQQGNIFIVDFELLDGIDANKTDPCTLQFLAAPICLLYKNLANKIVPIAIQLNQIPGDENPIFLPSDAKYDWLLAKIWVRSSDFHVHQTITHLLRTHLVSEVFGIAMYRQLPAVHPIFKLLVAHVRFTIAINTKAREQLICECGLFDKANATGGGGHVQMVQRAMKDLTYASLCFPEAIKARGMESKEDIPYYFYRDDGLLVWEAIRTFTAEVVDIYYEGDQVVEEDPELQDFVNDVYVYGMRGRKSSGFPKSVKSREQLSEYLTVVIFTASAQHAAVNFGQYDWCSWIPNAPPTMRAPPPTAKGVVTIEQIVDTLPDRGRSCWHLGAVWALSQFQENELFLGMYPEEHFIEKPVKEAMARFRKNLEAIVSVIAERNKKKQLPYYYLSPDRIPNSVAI
The test is described as follows: Inhibition of recombinant human 5-Lipoxygenase expressed in Escherichia coli lysate assessed as residual activity at 10 uM after 10 mins by HPLC analysis. The method in brief:
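Human 5-LO expressed at 30 °C in E. coli MV1190 (pT3-5LO); lysate 40,000 g supernatant in PBS pH 7.4 with 1 mM EDTA. Preincubated with compound 10 min at 4 °C, warmed 30 s at 37 °C. Started with 2 mM CaCl2 plus 20 µM AA, 10 min at 37 °C. Methanol stop, HPLC. Residual % versus 0.3% DMSO vehicle, n = 3–5.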

Test [2] concerns the target T1, Polyunsaturated fatty acid 5-lipoxygenase (Homo sapiens). Put plainly: Inhibition of 5-Lipoxygenase in arachidonic acid-stimulated human neutrophils assessed as residual activity at 10 uM after 15 mins by HPLC analysis in presence of A23187. The procedure, abridged: (§1)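 Human neutrophils, 5 × 10^6/mL in PBS/glucose/1 mM CaCl2, preincubated 15 min at RT, then 2.5 µM A23187 plus 20 µM AA for 10 min at 37 °C. Methanol stop, PGB1 internal standard, HPLC of LTB4, its all-trans isomers and 5-H(p)ETE. Residual % versus 0.3% DMSO vehicle, mean ± SEM, n = 3–5. IC50 by linear interpolation from 4–5 concentrations.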

Test [3] deals with T2, Polyunsaturated fatty acid 5-lipoxygenase (Homo sapiens, UniProt P09917).
T2 sequence (P09917 whole entry): T1 sequence (whole entry)
Put plainly: Inhibition of 5-Lipoxygenase in arachidonic acid-stimulated human neutrophils after 15 mins by HPLC analysis in presence of A23187. The method in brief:
as §1

Each structure is given as a SMILES string.

As to `O=C(CCc1cc(-c2ccc(C(F)(F)F)cc2)n(-c2ccc(Cl)nn2)n1)Oc1ccc(-n2cccc2)cc1`, the Activity in test [1] worked out at 90.8%; in test [2], 94.1%.
The like results for `O=C(CCc1cc(-c2ccc(C(F)(F)F)cc2)n(-c2ccc(Cl)nn2)n1)N1CCN(C(=O)c2ccco2)CC1` were, in that order, 126% and 81.8%.
`CC(C)(C)c1ccc(CN2CCN(C(=O)CCc3cc(-c4ccc(C(F)(F)F)cc4)n(-c4ccc(Cl)nn4)n3)CC2)cc1`: the Activity in test [1] came to 88.9%; in test [2], 17.4%. Besides, the IC50 in test [3] came out at 2.9 µM.
The like results for `CC(C)(C)c1ccc(CN2CCN(C(=O)CCc3cc(-c4ccc(C(F)(F)F)cc4)n(-c4ccc5ccccc5n4)n3)CC2)cc1` were, in that order, 87.3%, 44.5% and 3 µM.
The like results for `Cc1ccc(-c2cc(CCC(=O)N3CCN(Cc4ccc(C(C)(C)C)cc4)CC3)nn2-c2ccc(Cl)cc2)cc1` were, in that order, 111%, 27.7% and 2.9 µM.
The like results for `COc1ccc(-n2nc(CCC(=O)N3CCN(Cc4ccc(C(C)(C)C)cc4)CC3)cc2-c2ccc(C(F)(F)F)cc2)nn1` were, in that order, 56.1%, 36.2% and 8 µM.
As for `CC(C)(C)c1ccc(CN2CCN(C(=O)CCc3cc(-c4ccc(C(F)(F)F)cc4)n(-c4ccccc4)n3)CC2)cc1`, the Activity was determined as 109% in test [1] and 12.7% in test [2]. The IC50 in test [3] amounted to 2.9 µM.
For the compound `CCS(=O)(=O)N1CCN(C(=O)CCc2cc(-c3ccc(C)cc3)n(-c3ccc(Cl)nn3)n2)CC1`, the Activity was 93.6% in test [1] and 96.3% in test [2].
The like results for `Cc1ccc(-c2cc(CCC(=O)Oc3ccc(OC(F)(F)F)cc3)nn2-c2ccc(Cl)nn2)cc1` were, in that order, 116% and 70.5%.
Turning to `O=C(CCc1cc(-c2ccc(C(F)(F)F)cc2)n(-c2ccc(Cl)nn2)n1)Oc1ccc(C2CCCC2)cc1`, the values for the Activity in test [1] and in test [2] were 92% and 77.2%, respectively.
The like results for `O=C(CCc1cc(-c2ccc(F)cc2)n(-c2ccc(Cl)nn2)n1)Oc1ccc(-c2ccsc2)cc1` were, in that order, 83.4% and 90.8%.
As for `CC(C)(C)c1ccc(CN2CCN(C(=O)CCc3cc(-c4ccc(F)cc4)n(-c4ccccc4)n3)CC2)cc1`, the Activity in test [1] stood at 78.5%; in test [2], 3.7%. Also, in test [3], the IC50 was 2.5 µM.
On to `NC(=O)C1CCN(C(=O)CCc2cc(-c3ccc(C(F)(F)F)cc3)n(-c3ccc(Cl)nn3)n2)CC1`, for which the Activity turned out to be 103% in test [1] and 104% in test [2].
The like results for `Cc1ccc(-c2cc(CCC(=O)N3CCN(CC4CCCO4)CC3)nn2-c2ccc(Cl)nn2)cc1` (stereo unspecified) were, in that order, 106% and 86%.
For `CC(C)(C)c1ccc(CN2CCN(C(=O)CCc3cc(-c4ccc(F)cc4)n(-c4ccc5ccccc5n4)n3)CC2)cc1`, the Activity in test [1] was found to be 114%; in test [2] it was 10.4%. Moreover, the concentration for half-maximal inhibition (IC50) in test [3] was 2.8 µM.
In the case of `COc1ccc(NC(=O)CCc2cc(-c3ccc(F)cc3)n(-c3ccc(Cl)nn3)n2)cc1`, the Activity in test [1] stood at 91.6%; in test [2] it was 88.3%.
In the same order, the values of `Cc1ccc(-c2cc(CCC(=O)Oc3ccc(Oc4ccc(C(F)(F)F)cc4)cc3)nn2-c2ccc(Cl)nn2)cc1` are 95% and 86.5%.
On to `COc1ccc(-n2nc(CCC(=O)N3CCN(Cc4ccc(C(C)(C)C)cc4)CC3)cc2-c2ccc(F)cc2)nn1`, for which the Activity is 69.2% in test [1] and 50.1% in test [2]. In addition, the IC50 in test [3] is more than 10 µM.
In the same order, the values of `CC(C)(C)c1ccc(CN2CCN(C(=O)CCc3cc(-c4ccc(F)cc4)n(-c4ccc(Cl)cc4)n3)CC2)cc1` are 143%, 13.2% and 2.6 µM.
Turning to `O=C(CCc1cc(-c2ccc(F)cc2)n(-c2ccc(Cl)nn2)n1)Oc1ccc(-n2ccnc2)cc1`, the Activity amounted to 71.7% in test [1] and 111% in test [2].
As to `CC(C)(C)c1ccc(OC(=O)CCc2cc(-c3ccc(F)cc3)n(-c3ccc(Cl)nn3)n2)cc1`, the Activity in test [1] was determined as 92.7%; in test [2], 67.3%.
Regarding `COc1ccc(-n2nc(CCC(=O)N3CCN(Cc4ccc(C(C)(C)C)cc4)CC3)cc2-c2ccc(C)cc2)nn1`, the results for the Activity in test [1] and in test [2] were 86.1% and 27.1%, respectively. In test [3], the IC50 came to 3.3 µM.
The like results for `CC(C)(C)c1ccc(CN2CCN(C(=O)CCc3cc(-c4ccc(C(F)(F)F)cc4)n(-c4ccc(Cl)cc4)n3)CC2)cc1` were, in that order, 138%, 43.9% and 8 µM.
Take `Cc1ccc(-c2cc(CCC(=O)Nc3ccc(N4CCOCC4)nc3)nn2-c2ccc(Cl)nn2)cc1`: the Activity in test [1] stood at 90%; in test [2], 106%.
As for `O=C(CCc1cc(-c2ccc(F)cc2)n(-c2ccc(Cl)nn2)n1)N1CCN(C(=O)C2CCCO2)CC1` (stereo unspecified), the Activity in test [1] was determined as 90.8%; in test [2] it was 95%.
Regarding `Cc1ccc(-c2cc(CCC(=O)N3CCN(Cc4ccc(C(C)(C)C)cc4)CC3)nn2-c2ccc(Cl)nn2)cc1`, the figures for the Activity in test [1] and in test [2] were 107% and 14.6%, respectively. For the same compound, the IC50 in test [3] is 2.8 µM.
As to `CCCCCCCOc1ccc(OC(=O)CCc2cc(-c3ccc(F)cc3)n(-c3ccc(Cl)nn3)n2)cc1`, the results for the Activity in test [1] and in test [2] were 86.5% and 90.1%, respectively.

One may read the IC50 as the concentration at which inhibition is half-maximal.
